High-throughput results from PubChem BioAssay.
G6PDH counter – inhibits Leuconostoc G6PDH, flagging false hits in G6PDH-based assays; AID 1020; Purified L. mesenteroides G6PDH, diaphorase/resazurin coupled fluorescence, 45 min; 200,000 compounds, 0.12% hits; inhibition, % at 5 µM; in the data active = inhibition above about 50%
HKDC1 inh – inhibitors of human hexokinase HKDC1 | recombinant HKDC1, G6PDH/diaphorase resazurin coupled fluorescence | inhibition, % at 20 µM | Q2TB90 | 340,000 compounds, 0.16% hits;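 active = inhibition above about 35% when tested at 20 µM, limit read from the data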;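 note: plate controls were DMSO wells with enzyme for no effect and DMSO wells lacking enzyme for full effect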
Target sequence (Q2TB90 whole entry, looked up): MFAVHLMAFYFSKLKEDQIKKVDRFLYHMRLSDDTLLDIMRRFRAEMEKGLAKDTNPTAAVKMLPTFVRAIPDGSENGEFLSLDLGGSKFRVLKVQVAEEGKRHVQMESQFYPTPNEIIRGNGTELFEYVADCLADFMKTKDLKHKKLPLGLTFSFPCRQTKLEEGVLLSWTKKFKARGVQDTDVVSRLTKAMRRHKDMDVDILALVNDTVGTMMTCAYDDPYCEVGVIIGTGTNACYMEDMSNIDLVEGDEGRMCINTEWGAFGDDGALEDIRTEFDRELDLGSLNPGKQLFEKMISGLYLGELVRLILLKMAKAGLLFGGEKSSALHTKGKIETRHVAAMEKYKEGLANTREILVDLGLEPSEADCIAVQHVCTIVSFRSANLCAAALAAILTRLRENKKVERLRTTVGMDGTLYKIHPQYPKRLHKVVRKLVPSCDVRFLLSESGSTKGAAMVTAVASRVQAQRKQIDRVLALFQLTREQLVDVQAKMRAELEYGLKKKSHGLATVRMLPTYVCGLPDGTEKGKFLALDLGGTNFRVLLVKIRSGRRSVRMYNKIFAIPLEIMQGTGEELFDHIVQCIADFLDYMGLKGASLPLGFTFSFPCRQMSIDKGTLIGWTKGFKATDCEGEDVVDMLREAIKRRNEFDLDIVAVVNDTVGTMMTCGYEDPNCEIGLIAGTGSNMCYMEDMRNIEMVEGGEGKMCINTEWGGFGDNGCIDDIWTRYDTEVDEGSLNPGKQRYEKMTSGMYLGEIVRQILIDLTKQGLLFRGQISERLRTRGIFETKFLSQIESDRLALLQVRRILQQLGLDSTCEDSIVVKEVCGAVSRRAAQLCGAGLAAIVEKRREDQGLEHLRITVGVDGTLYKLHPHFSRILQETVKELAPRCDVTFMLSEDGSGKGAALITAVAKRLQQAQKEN
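Assay system: recombinant HKDC1 hexokinase; detection: coupled resazurin fluorescence, excitation 525 nm, emission 613 nm; benchmarks: DMSO-plus-enzyme-mix negative control, buffer-substituted positive control; compound dosing: single 20 µM dose; schedule: 90 min at room temperature in dark; also added: glucose plus 1 mM ATP as hexokinase substrates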
Diaph act CS – counter-screen for diaphorase-based assays: diaphorase activators and chemical reducers | Diaphorase/resazurin coupled assay, resorufin fluorescence, 16 min; hits give high values; 1 = vehicle wells, 0 = NADH-free wells | 190,000 compounds, 0.005% hits | activation factor at 20 µM;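 active = diaphorase activity raised at least twofold by the compound at 20 µM; inactive = activation factor below 2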
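Material: purified diaphorase enzyme from Clostridium kluyveri / Medium: HEPES pH 7.4 buffer with MgCl2 and Tween 20 / Schedule: enzyme reaction of 16 min at room temperature / Measured by: resorufin fluorescence, excitation 544 nm, emission 590 nm / Evaluation: rise in resorufin formation, marking diaphorase activation or chemical reduction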
Diaph inh CS – counter-screen for diaphorase-based assays: diaphorase inhibitors and chemical oxidizers; 190,000 compounds, 0.69% hits; AID 1217; diaphorase resazurin-to-resorufin fluorescence, NADH, 16 min; bacterial (C. kluyveri) enzyme, not human; inhibition, % at 20 µM;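 active = primary screen inhibition at 20 µM above a set limit, cut at about 50% in these data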;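 note: plate controls were DMSO with full reaction for no effect and wells lacking NADH for full effect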
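material = Clostridium kluyveri diaphorase enzyme | amount = 0.14 U/mL diaphorase, enzyme working solution | schedule = incubation 16 min, room temperature | detection = fluorescence of resorufin formed from resazurin, Ex 544/Em 590 nm | benchmarks = positive control minus NADH, DMSO neutral control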
PfGluPho inh – PfG6PD (Plasmodium falciparum) enzyme inhibition; inhibition, % at 20 µM; PfGluPho enzyme, NADPH resazurin-diaphorase fluorescence; 350,000 compounds, 0.78% hits;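 active = inhibition reaching at least a set limit at 20 µM in the primary screen, cut at about 59% in these data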;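 note: 0% = DMSO wells with substrate and 100% = DMSO wells lacking glucose-6-phosphate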
Active calls of the source: *; . = no result given. Only some compounds are listed: those with a hit (about 1.2% of all), similar ones and a draw of the others.

SMILES | G6PDH counter | HKDC1 inh | Diaph act CS | Diaph inh CS | PfGluPho inh
Cc1cc(C)n2nc(SC(C)C(=O)Nc3ccc(Cl)cn3)nc2n1 (stereo unspecified) | 4 | 25 | 0.3 | 66* | 17
CCCCCc1ccc(C(=O)CCCC)c(=S)[nH]1 | 4 | -16 | 0.4 | 57* | 6
Cc1cccc(-n2c(=S)[nH]c3c(oc4ccccc43)c2=O)c1 | -2 | 15 | 0.4 | 64* | 26
Cn1c(C(=O)Nc2ccc3c(c2)OCCO3)cc2c(=O)n(C)c3ccccc3c21 | -6 | 10 | 0.5 | 54* | 54
COc1ccc(-c2csc(NC(=O)c3cc(=O)c4ccccc4o3)n2)cc1OC | -8 | 12 | 1 | 0 | 67*
CCCCn1c(NC(=O)c2ccco2)c(S(=O)(=O)c2ccc(C)cc2)c2nc3ccccc3nc21 | 38 | 8 | 0.3 | 69* | 2
CC1=C(C#N)c2nc(N)c(C#N)c(C)c2/C1=C\c1ccc(-c2ccccc2C(=O)O)o1 | -5 | 17 | 0.4 | 62* | 13
Cc1ccc(-n2c(C)nc3oc4ccccc4c(=O)c3c2=O)cc1 | 15 | 10 | 0.4 | 56* | -5
CCN1CCN(C(=S)c2ccc(Br)cc2)CC1 | 8 | -10 | 0.9 | 5 | 59
Cn1c(SCC(=O)N/N=C/C=C\c2ccco2)nc2ccccc21 | 12 | 9 | 0.6 | 45 | 62*
CC1(C)N([O-])C2=C(c3ccccc3C2=O)[N+](=O)C1(C)C | 3 | 6 | 0.3 | 67* | 31
CC1=CC(=O)C(C(C)C)=CC1=NC(=O)c1ccc(C)cc1 | 8 | 9 | 0.6 | 37 | 93*
O=C1C=C(NCCN2CCOCC2)C(=O)c2cnccc21 | 60* | . | 0.8 | 23 | .
Cn1cccc1/C=N/n1c(-c2ccc(Cl)cc2Cl)n[nH]c1=S | -12 | -3 | 0.3 | 72* | 22
CCN(CC)C(=O)c1ccccc1NS(C)(=O)=O | -4 | -6 | 0.3 | 74* | 3
CCCC(=O)NC(c1ccc(OC)c(OC)c1)c1cc(Cl)c2cccnc2c1O (stereo unspecified) | 15 | -34 | 0.6 | 35 | -12
O=C(O)CCc1ccc(-c2ccccc2)o1 | 8 | -4 | 1 | 0 | 66*
O=C(Cc1ccc(Cl)cc1)NC1CCCN(Cc2ccccc2F)C1 (stereo unspecified) | . | 0 | . | . | -14
CCCCCc1cc(=O)[nH]c(=S)[nH]1 | . | -8 | . | . | -1
CCCSc1nc2sc3c(c2c(=O)[nH]1)CCN(Cc1ccccc1)C3 | -44 | -2 | 0.5 | 54* | -2
COc1cc(NC(=S)N2CCN(CCO)CC2)c(OC)cc1Cl | 2 | -12 | 1 | -4 | 24
O=C(c1ccc2nc(-c3ccco3)c(-c3ccco3)nc2c1)N1CCN(c2ccccc2)CC1 | -28 | 3 | 0.4 | 56* | 21
CCC1CCCCN1c1nc2c(C=O)c(C)nn2c2ccccc12 (stereo unspecified) | -24 | -8 | 0.3 | 68* | -7
Cc1cccc(NC(=O)c2nc[nH]c2C(=O)N2CCN(C(=O)OC(C)(C)C)CC2)c1 | . | -6 | . | . | 4
Cc1cc(-c2n[nH]c(=S)n2/N=C/c2cc([N+](=O)[O-])ccc2Cl)n[nH]1 | 10 | -1 | 0.5 | 50* | 46
SMILES | G6PDH counter | HKDC1 inh | Diaph act CS | Diaph inh CS | PfGluPho inh
COc1cccc(NC(=O)CN2C(=O)NC3(CCCc4ccccc43)C2=O)c1 (stereo unspecified) | . | -3 | . | . | 5
CCOc1ccc(C=NNc2ccc(S(=O)(=O)Nc3ccccc3C(=O)O)cc2[N+](=O)[O-])cc1 | . | 20 | . | . | -41
Nn1cc(-c2ccccc2)nc1SCC(=O)N1CCN(S(=O)(=O)c2ccc(Cl)cc2)CC1 | 3 | 17 | 0.5 | 54* | 26
C/C(=N/Nc1ccc(C(=O)O)cc1)c1ccc(O)c(O)c1O | 25 | 3 | 0.4 | 61* | -3
O=C(COC(=O)c1cc(S(=O)(=O)N2CCc3ccccc3C2)ccc1Cl)NCc1ccco1 | 1 | 8 | 0.5 | 52* | 12
O=[N+]([O-])c1c(NCCO)cc(N2CCC3(CC2)OCCO3)c2nonc12 | 23 | -3 | 0.4 | 55* | -1
O=[N+]([O-])c1ccc(N/N=C/c2cccc(O)c2O)c(S(=O)(=O)N2CCOCC2)c1 | 31 | 3 | 0.6 | 36 | -12
COc1ccc(C(=O)NC2CCN(CC(=O)Nc3c(C)cccc3C)CC2)cc1OC | . | -7 | . | . | -10
COc1ccc(N(C)C(=O)Nc2ccc3nsnc3c2)cc1 | 22 | 3 | 0.4 | 62* | -7
O=C(O)c1ccc2cccnc2n1 | 22 | 2 | 0.8 | 16 | 14
COc1ccc(N(C)C(=O)Nc2ccc3c(c2)nnn3C)cc1 | 5 | -2 | 0.8 | 23 | 2
N#Cc1c(NCCCO)nc(NCc2ccccc2)c2c1CCN(Cc1ccccc1)C2 | 40 | 9 | 0.4 | 56* | 24
N#Cc1ccc(Cl)cc1NC(=O)COC(=O)c1cccc(S(=O)(=O)N2CCOCC2)c1 | . | 0 | . | . | -9
CNc1ccc(Br)cc(C(=O)/C=C/c2cccc(OC)c2)c1=O | 24 | 26 | 0.5 | 50* | 39
CC1(c2ccccc2)NC(=O)N(CC(=O)Nc2nc(-c3ccccn3)cs2)C1=O (stereo unspecified) | . | -1 | . | . | 34
O=C(O)CCCNc1cc(N2CCC3(CC2)OCCO3)c2noc3c2c1C(=O)c1ccccc1-3 | 39 | . | 0.5 | 50* | .
C=C(C)CC(Nc1ccc(OC)cc1)c1ccco1 (stereo unspecified) | 16 | -7 | 0.9 | 10 | 19
CCN(CC)c1ccc(N=Cc2ccc([N+](=O)[O-])o2)cc1 | 13 | 5 | 0.5 | 49 | 69*
CC(/C=N/n1c(-c2cc(C)[nH]n2)n[nH]c1=S)=C\c1ccccc1 | 4 | 16 | 0.5 | 51* | 30
O=C(Nc1ccc(Oc2cccnc2)cc1)c1ccc([N+](=O)[O-])cc1 | 5 | 1 | 1.2 | -17 | 13
CC(=O)NC(CC(=O)OCC(=O)NCCc1ccccc1)c1ccccc1 (stereo unspecified) | . | 2 | . | . | -10
NC(=S)N/N=C/c1ccccc1O | . | -25 | . | . | -35
CCOC(=O)c1c(C)sc2c1N(C(=O)CN1CCOCC1)c1cc(Cl)ccc1S2 | -4 | -16 | 0.4 | 57* | -46
O=C(c1ccccc1)c1coc2ccc(O)c(Cl)c12 | 12 | -5 | 1 | -3 | 1
Oc1cccc(/C=N/NC(=S)NCCN2CCOCC2)c1O | 60* | 4 | 0.3 | 66* | -14
COc1ccc(NS(=O)(=O)c2cccc(C(=O)NCc3ccccc3CN3CCCC3)c2)cc1 | . | -2 | . | . | -18
COC(=O)c1ccc(-c2ccc(C(c3c(C)[nH][nH]c3=O)c3c(C)[nH][nH]c3=O)o2)cc1 | 24 | 7 | 0.3 | 68* | 35
COc1ccc(OC)c(NC(=O)c2cc3c(=O)n4ccccc4nc3n2C)c1 | -4 | -2 | 1 | 2 | 3
O=C(CNC(=O)c1ccccc1F)OCC(=O)c1ccc(Cl)s1 | . | -2 | . | . | -1
Cc1ccc(CNC(=O)c2cc3c(=O)n4ccccc4nc3n(Cc3ccco3)c2=N)cc1 | 6 | 9 | 0.1 | 90* | 30
